Many of the other results were omitted from the sample, so hits are more common in it than they were.
T cruzi inh: inhibitors of intracellular T. cruzi growth, primary screen, luminescence, NIH3T3 host cells. T. cruzi beta-gal in NIH3T3, 90 h. inhibition, % (test concentration not listed). actives 1.4% (n = 300,000). AID 1885, 2009;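 active = mean inhibition across valid replicates above about 55%, limit read from the data; inconclusive = mean below that limit but half or more replicates reach it; inactive = mean below it, under half of replicates reach it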;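 also: signal also drops with host cell toxicity which is not excluded here; 0% = plate median of DMSO wells and 100% = zero luminescence signal; higher percent means less beta-gal luminescence so fewer parasites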
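assay system = mouse NIH/3T3 fibroblasts infected with β-gal-expressing T. cruzi Tulahuen C4 | input = 5,000 NIH/3T3 host cells per well | buffer or medium = DMEM plus 2% FBS | timing = 3 h host attachment, then at least 90 h co-culture | measured by = GalScreen luminescence, 60 min | evaluation = luminescence reflecting intracellular parasite burden, expressed as percent inhibition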
Calb FLC: C. albicans growth inhibition with fluconazole, primary screen, CaCi-2 strain, Alamar Blue fluorescence | C. albicans CaCi-2 + fluconazole, 48 h | growth inhibition, % (concentration not given with the values) | actives 0.57% (n = 300,000);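 active = growth inhibition above about 58% in most replicates, limit read from the data, passing the limit was not always enough; inconclusive = exactly half the replicates above a set limit; inactive = most replicates below a set limit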;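 also: all wells also contain fluconazole at 8 µg/ml as a sub-toxic cotreatment; 0% = median of DMSO wells and 100% = median of geldanamycin control wells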
NLRP3 yeast inh: NALP3 inflammasome inhibitors in reconstituted yeast, primary screen, luminescence, uHTS; inhibition, % at 10 µM; AID 2825, 2010; Yeast reconstituted NLRP3/ASC/caspase-1, beta-gal luminescence, 24 h; actives 0.39% (n = 330,000);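 active = inhibition of 50% or more; inactive = inhibition below 50%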;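 also: plate controls were induced DMSO wells for no effect and uninduced yeast grown without galactose for full effect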
Lmaj promast: Leishmania major promastigote growth inhibition, primary screen | Leishmania major promastigotes, resazurin fluorescence viability | inhibition, % at 10 µM | actives 9% (n = 200,000) | AID 1063, 2008; in the data active = inhibition above about 50%;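 also: promastigotes grown with compound for 44 hours at 28 °C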
PolyA inh: polyadenylation inhibitors in yeast reporter cells, primary screen, luminescence, S. cerevisiae; S. cerevisiae SKY197-pL101 polyadenylation reporter, beta-gal luminescence; efflux-impaired pdr1/pdr3 knockout yeast; score 100 = 6 SD above DMSO; activity score, % at 12 µM; actives 0.02% (n = 300,000);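 active = lowest replicate activity score at least 50, where 100 means six control SD above control mean; inconclusive = lowest score under 50 but half or more replicates reach 50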;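 also: yeast exposed to compound for 9 h at 30 °C; higher score means more reporter readthrough which indicates perturbed polyadenylation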
NALP1 inh: NALP1 inflammasome inhibitors in reconstituted yeast, colorimetric, S. cerevisiae, triplicate retest | S. cerevisiae NALP1/ASC/caspase-1 growth, X-gal OD620, 72 h | actives 0.61% (n = 280,000) | inhibition, % at 10 µM; in the data active = inhibition mostly above about 24%, no sharp cut-off; inactive = mostly below about 32%
Starred values were filed as active, the others as inactive.

For CC(=O)N(Cc1ccccc1)c1c(N)nc(N)[nH]c1=O the results were T cruzi inh -24.6, Calb FLC -8.5, NLRP3 yeast inh 11.9 and PolyA inh 2.5.
For O=C1/C(=C\c2ccncc2)SC(=S)N1C1CCCCC1 the results were T cruzi inh -1.8, Calb FLC -14.5, NLRP3 yeast inh 14.8, Lmaj promast 65.2*, PolyA inh 1.1 and NALP1 inh 32.4.
Screening O=C(NCc1cccnc1)C(=O)NCC(c1ccco1)N1CCOCC1 (configuration not stated) returned T cruzi inh -4.6, Calb FLC -4.9, NLRP3 yeast inh -0.3, Lmaj promast -14.4, PolyA inh 7.5 and NALP1 inh 9.3.
Screening CCCCn1c(SCC(=O)Nc2cc(C(F)(F)F)ccc2Cl)nnc1C(CC)N(C)C (configuration not stated) returned T cruzi inh 27.7, Calb FLC -1.5, NLRP3 yeast inh 8.7, Lmaj promast 82.3*, PolyA inh 11.0 and NALP1 inh 32.1.
Screening COc1ccc(NC(=S)N(CCN(C)C)C(C)c2ccco2)cc1 (configuration not stated) returned T cruzi inh -7.2, Calb FLC -13.4, NLRP3 yeast inh 6.1, Lmaj promast 51.3*, PolyA inh -2.4 and NALP1 inh 18.6.
COc1ccc(NS(=O)(=O)c2cccc(C(=O)NNC(=O)CNC(=O)c3cccc(C)c3)c2)cc1 was read as T cruzi inh -2.9, Calb FLC -3.6, NLRP3 yeast inh 7.8, PolyA inh 16.5 and NALP1 inh 3.3.
For C=CCN1CC(c2nc3ccccc3n2Cc2cccc3ccccc23)CC1=O (configuration not stated) the results were T cruzi inh 1.6, Calb FLC 6.7, NLRP3 yeast inh 2.9, Lmaj promast 86.7*, PolyA inh -15.6 and NALP1 inh 30.7.
`Brc1ccc2c(c1)C(c1cccs1)=NNC(c1cccnc1)=N2` gave T cruzi inh 21.0, Calb FLC inconclusive, NLRP3 yeast inh 12.2, Lmaj promast 29.1, PolyA inh -10.5 and NALP1 inh -1.2.
For O=C(Nc1ncc(S(=O)(=O)c2ccc([N+](=O)[O-])cc2)s1)c1cccnc1 the results were T cruzi inh 10.1, Calb FLC 0.9, NLRP3 yeast inh 0.4 and PolyA inh 3.9.
For CN1CCN(CC(O)c2ccccc2)CC1 (configuration not stated) the results were T cruzi inh 55.2*, Calb FLC 2.8, NLRP3 yeast inh 14.5, Lmaj promast -2.2, PolyA inh -11.1 and NALP1 inh 8.2.
For CCOc1ccc(NC(=S)NCCCn2ccnc2)cc1 the results were T cruzi inh 8.7, Calb FLC -4.2, NLRP3 yeast inh 6.4, Lmaj promast 83.2*, PolyA inh -8.3 and NALP1 inh 9.0.
Screening CC1CCCCN1CCNC(=O)C1CCCN(S(=O)(=O)c2cccc3nsnc23)C1 (configuration not stated) returned T cruzi inh 9.8, Calb FLC 23.1, NLRP3 yeast inh -9.5, PolyA inh -10.4 and NALP1 inh 26.6.
CCCNC1=C(C)C(=O)CC1 was read as T cruzi inh -18.3, Calb FLC 48.2, NLRP3 yeast inh 2.9, Lmaj promast -3.2, PolyA inh -1.6 and NALP1 inh 22.6.
O=C(CNc1ccc2ccccc2c1)N/N=C/c1ccc([N+](=O)[O-])o1 was read as T cruzi inh 68.5*, Calb FLC 59.3, NLRP3 yeast inh 14.2, Lmaj promast 100.0*, PolyA inh -12.4 and NALP1 inh 26.9.
Screening CC(C)C(=O)c1cc2c(cc1NC(=O)c1ccccc1)OCCO2 returned T cruzi inh 22.5, Calb FLC 4.7, NLRP3 yeast inh 15.3, Lmaj promast 57.1*, PolyA inh -8.2 and NALP1 inh 9.5.
For CCN1CCN(C(=S)Nc2ccc3nc(N4CCN(CC)CC4)cc(C)c3c2)CC1 the results were T cruzi inh 47.7, Calb FLC -27.0, NLRP3 yeast inh 8.5, Lmaj promast 30.5, PolyA inh 17.9 and NALP1 inh 26.1.
Screening Cc1cc(NC(=O)c2ccccc2)sc1C returned T cruzi inh -12.8, Calb FLC -5.9, NLRP3 yeast inh 38.6, Lmaj promast -1.6, PolyA inh -8.5 and NALP1 inh 22.6.
For O=C(Nc1ccccc1N1CCOCC1)c1cc(-c2ccco2)nc2ccccc12 the results were T cruzi inh -9.2, Calb FLC -1.2, NLRP3 yeast inh 17.4, Lmaj promast 2.2, PolyA inh -6.0 and NALP1 inh 9.7.
CC(=O)Nc1ccc(S(=O)(=O)Oc2ccc3c(c2)C(C)=CC(C)(C)N3)cc1 was read as T cruzi inh -40.7, Calb FLC 28.3, NLRP3 yeast inh 14.3, Lmaj promast 24.9, PolyA inh 0.4 and NALP1 inh 21.2.
Screening CN1CCN(CC(=O)N(C)c2nc(-c3ccccc3)cs2)CC1 returned T cruzi inh 45.9, Calb FLC 0.8, NLRP3 yeast inh 0.9, Lmaj promast 93.8*, PolyA inh 8.3 and NALP1 inh 14.4.
For Cc1ccc(NC(=O)CNC(c2ccccc2)c2ccccc2)c(F)c1 the results were T cruzi inh 21.8, Calb FLC 10.7, NLRP3 yeast inh -0.7, Lmaj promast 71.2*, PolyA inh 1.2 and NALP1 inh 25.3.
For CCOC(=O)C1CCN(Cc2ccc(F)cc2)CC1 the results were NLRP3 yeast inh 7.5, Lmaj promast 89.0* and NALP1 inh -41.5.
For CC(C)OP(=O)(OC(C)C)C(Nc1ccccc1)c1cccc2c1OCO2 (configuration not stated) the results were T cruzi inh 7.5, Calb FLC -10.7, NLRP3 yeast inh -0.7, Lmaj promast -1.0, PolyA inh 17.3 and NALP1 inh 20.3.
`O=C(CCN1C(=O)c2ccc([N+](=O)[O-])cc2C1=O)Nc1ccccc1C(=O)O` gave T cruzi inh 4.9, Calb FLC -5.4, NLRP3 yeast inh -1.0, PolyA inh 22.6 and NALP1 inh 11.1.
`CCc1nnc(NC(=O)c2ccc3ccccc3n2)s1` gave T cruzi inh -8.7, Calb FLC 1.5, NLRP3 yeast inh 27.9, Lmaj promast 55.9*, PolyA inh -14.9 and NALP1 inh -15.5.
For COCCCn1c(SCc2nnc(-c3ccc(OC)c(OC)c3)o2)nc2ccccc2c1=O the results were T cruzi inh 13.7, Calb FLC 1.3, NLRP3 yeast inh 8.8, Lmaj promast 2.2, PolyA inh -10.2 and NALP1 inh -1.6.
Screening Cc1ccccc1N1C(=O)C(Oc2ccc(Cl)cc2)C1CNC(C)(C)C (configuration not stated) returned T cruzi inh 17.6, Calb FLC -1.1, NLRP3 yeast inh 11.5, Lmaj promast 87.4*, PolyA inh -2.9 and NALP1 inh -2.4.
`CC(C)OP(=O)(OC(C)C)/C(C=O)=N\Nc1ccc([N+](=O)[O-])cc1` gave T cruzi inh -4.4, Calb FLC -9.8, NLRP3 yeast inh 40.9, PolyA inh -5.4 and NALP1 inh -4.3.
